Reference: ChEMBL document CHEMBL1152591, “Design, synthesis and structure-activity relationship of 2-(3',4',5'-trimethoxybenzoyl)-benzo[b]furan derivatives as a novel class of inhibitors of tubulin polymerization” (Bioorg Med Chem, 2009)

Experiments:
L1210 = assay: Cytotoxicity against mouse L1210 cells after 2 days; assay type: functional, cell-based; conditions: L1210, 48 h
Procedure, shortened: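 Cells were incubated with the compounds at 37 °C for two days, then counted on a Coulter counter. IC50 is the concentration that inhibits cell proliferation by 50%.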

[1] = Cytotoxicity against human Molt4/C8 cells after 2 days; conditions: MOLT-4, 48 h
CCRF-CEM = assay: Cytotoxicity against human CEM cells after 2 days; assay type: functional, cell-based; conditions: 48 h
HeLa = assay: Cytotoxicity against human HeLa cells after 2 days; assay type: functional, cell-based; conditions: 48 h
FM3A = assay: Cytotoxicity against mouse FM3A0 cells after 2 days; assay type: functional, cell-based; conditions: 48 h
K562 [2] = assay: Cell cycle arrest in human K562 cells assessed as accumulation at G2 phase at 1.62 µM after 24 hrs by flow cytometry
K562 [3] = assay: Cell cycle arrest in human K562 cells assessed as accumulation at S phase at 1.62 µM after 24 hrs by flow cytometry
K562 [4] = assay: Cell cycle arrest in human K562 cells assessed as accumulation at sub-G0/G1 phase at 1.62 µM after 24 hrs by flow cytometry
[5] = Inhibition of bovine tubulin polymerization; parameters: species or system Bos taurus
Procedure, shortened: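 Purified bovine brain tubulin (10 μM) in glutamate buffer was preincubated with varying compound concentrations at 30 °C, then cooled to 0 °C. GTP was added and the mixture warmed to 30 °C in a recording spectrophotometer. Assembly was followed by turbidity.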

K562 [6] = assay: Cell cycle arrest in human K562 cells assessed as accumulation at G1 phase at 1.62 µM after 24 hrs by flow cytometry
Bos taurus = species on record: Bos taurus; assay: Displacement of [3H]colchicine from bovine tubulin at 5 uM
Procedure, shortened: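 Reaction mixtures held 1 μM bovine brain tubulin, 5 μM [3H]colchicine and 5 μM test compound. Inhibition of radiolabelled colchicine binding to tubulin is expressed as percent inhibition.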

K562 [7] = assay: Cell cycle arrest in human K562 cells assessed as accumulation at S phase at 980 nM after 24 hrs by flow cytometry; assay type: functional
Procedure, shortened: (§1)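 K562 leukaemia cells were cultured for 24 h with compound at one fixed concentration. DNA content per cell was measured by the standard propidium iodide procedure and flow cytometry. Proportions of cells in the sub-G0–G1 (apoptotic), G0–G1, S and G2–M peaks were compared with an untreated control.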

K562 [8] = assay: Cell cycle arrest in human K562 cells assessed as accumulation at sub-G0/G1 phase at 980 nM after 24 hrs by flow cytometry; assay type: functional; procedure, shortened: as §1
K562 [9] = assay: Cell cycle arrest in human K562 cells assessed as accumulation at G1 phase at 980 nM after 24 hrs by flow cytometry; assay type: functional; procedure, shortened: as §1
K562 [10] = assay: Cell cycle arrest in human K562 cells assessed as accumulation at G2 phase at 980 nM after 24 hrs by flow cytometry; assay type: functional; procedure, shortened: as §1
K562 [11] = assay: Cell cycle arrest in human K562 cells assessed as accumulation at G1 phase at 480 nM after 24 hrs by flow cytometry; assay type: functional
K562 [12] = assay: Cell cycle arrest in human K562 cells assessed as accumulation at G2 phase at 480 nM after 24 hrs by flow cytometry; assay type: functional
K562 [13] = assay: Cell cycle arrest in human K562 cells assessed as accumulation at S phase at 480 nM after 24 hrs by flow cytometry; assay type: functional
K562 [14] = assay: Cell cycle arrest in human K562 cells assessed as accumulation at sub-G0/G1 phase at 480 nM after 24 hrs by flow cytometry; assay type: functional
K562 [15] = assay: Cell cycle arrest in human K562 cells assessed as accumulation at S phase at 420 nM after 24 hrs by flow cytometry; assay type: functional
K562 [16] = assay: Cell cycle arrest in human K562 cells assessed as accumulation at G1 phase at 420 nM after 24 hrs by flow cytometry; assay type: functional
K562 [17] = assay: Cell cycle arrest in human K562 cells assessed as accumulation at G2 phase at 420 nM after 24 hrs by flow cytometry; assay type: functional
K562 [18] = assay: Cell cycle arrest in human K562 cells assessed as accumulation at sub-G0/G1 phase at 420 nM after 24 hrs by flow cytometry; assay type: functional
K562 [19] = assay: Cell cycle arrest in human K562 cells assessed as accumulation at G2 phase at 530 nM after 24 hrs by flow cytometry; assay type: functional; procedure, shortened: as §1
K562 [20] = assay: Cell cycle arrest in human K562 cells assessed as accumulation at S phase at 530 nM after 24 hrs by flow cytometry; assay type: functional; procedure, shortened: as §1
K562 [21] = assay: Cell cycle arrest in human K562 cells assessed as accumulation at G1 phase at 530 nM after 24 hrs by flow cytometry; assay type: functional; procedure, shortened: as §1
K562 [22] = assay: Cell cycle arrest in human K562 cells assessed as accumulation at sub-G0/G1 phase at 530 nM after 24 hrs by flow cytometry; assay type: functional; procedure, shortened: as §1
K562 [23] = assay: Cell cycle arrest in human K562 cells assessed as accumulation at S phase at 16 nM after 24 hrs by flow cytometry; assay type: functional; procedure, shortened: as §1
K562 [24] = assay: Cell cycle arrest in human K562 cells assessed as accumulation at sub-G0/G1 phase at 16 nM after 24 hrs by flow cytometry; assay type: functional; procedure, shortened: as §1
K562 [25] = assay: Cell cycle arrest in human K562 cells assessed as accumulation at G2 phase at 16 nM after 24 hrs by flow cytometry; assay type: functional; procedure, shortened: as §1
K562 [26] = assay: Cell cycle arrest in human K562 cells assessed as accumulation at G1 phase at 16 nM after 24 hrs by flow cytometry; assay type: functional; procedure, shortened: as §1

Row | Structure (SMILES) | IC50 (L1210) [nM] | IC50 [1] [nM] | IC50 (CCRF-CEM) [nM] | IC50 (HeLa) [nM] | IC50 (FM3A) [nM] | IC50 [5] [nM] | Activity (Bos taurus) [%] | further results
1 | COc1cc(C(=O)c2cc3cc(O)ccc3o2)cc(OC)c1OC | > 10000 | > 10000 | > 10000 | > 10000 | > 10000 |  |  | 
2 | COc1ccc2cc(C(OC)c3cc(OC)c(OC)c(OC)c3)oc2c1 (stereo not given) | > 10000 | > 10000 | > 10000 | 4400 | > 10000 |  |  | 
3 | COc1ccc2cc(Cc3cc(OC)c(OC)c(OC)c3)oc2c1 | 2300 | 770 | 1500 | 680 | 2600 |  |  | 
4 | COc1cc(C(=O)c2oc3cc(F)ccc3c2C)cc(OC)c1OC | 3500 | 2100 | 2700 |  | 3700 | 6900 |  | Activity (K562 [2]): 47.46%; Activity (K562 [3]): 44.32%; Activity (K562 [4]): 44.32%; Activity (K562 [6]): 8.23%
5 | COc1cc(C(=O)c2cc3c(OC)cccc3o2)cc(OC)c1OC | 410 | 360 | 870 | 410 | 550 | 1100 | 76 | Activity (K562 [7]): 37.4%; Activity (K562 [8]): 20.71%; Activity (K562 [9]): 4.14%; Activity (K562 [10]): 58.46%
6 | COc1cc(C(=O)c2cc3ccc(OC)c(O)c3o2)cc(OC)c1OC | > 10000 | > 10000 | > 10000 | > 10000 | > 10000 |  |  | 
7 | COc1ccc2c(N)c(C(=O)c3cc(OC)c(OC)c(OC)c3)oc2c1 |  | 140 |  |  |  |  |  | 
8 | COc1cc(C(=O)c2oc3ccc(O)cc3c2C)cc(OC)c1OC | 800 | 240 | 430 | 290 | 430 | 1100 | 69 | Activity (K562 [11]): 18.79%; Activity (K562 [12]): 47.38%; Activity (K562 [13]): 33.83%; Activity (K562 [14]): 22.13%
9 | COc1cc(C(=O)c2cc3cc(OC)c(OC)c(OC)c3o2)cc(OC)c1OC | > 10000 | > 10000 | > 10000 | > 10000 | > 10000 |  |  | 
10 | COc1cc(C(=O)c2oc3cccc(OC)c3c2C)cc(OC)c1OC | 590 | 200 | 490 | 340 | 570 | 1800 | 66 | Activity (K562 [15]): 42.1%; Activity (K562 [16]): 7.7%; Activity (K562 [17]): 50.2%; Activity (K562 [18]): 21.24%
11 | COc1ccc2oc(C(=O)c3cc(OC)c(OC)c(OC)c3)cc2c1 | > 10000 | 9400 | > 10000 | > 10000 | > 10000 |  |  | 
12 | COc1cc(C(=O)c2cc3cccc(O)c3o2)cc(OC)c1OC | > 10000 | > 10000 | > 10000 | > 10000 | > 10000 |  |  | 
13 | COc1cc(C(=O)c2oc3cccc(O)c3c2C)cc(OC)c1OC | 480 | 84 | 100 | 130 | 330 | 570 | 85 | Activity (K562 [19]): 65.12%; Activity (K562 [20]): 26.37%; Activity (K562 [21]): 8.52%; Activity (K562 [22]): 7.6%
14 | CCOc1ccc2c(C)c(C(=O)c3cc(OC)c(OC)c(OC)c3)oc2c1 | 2 | 1.2 | 2.8 | 6.3 | 2.8 | 430 | 96 | Activity (K562 [23]): 25.34%; Activity (K562 [24]): 13.24%; Activity (K562 [25]): 70.99%; Activity (K562 [26]): 3.67%
15 | COc1cc(C(=O)c2cc3cc(C)ccc3o2)cc(OC)c1OC | 7100 | 2500 | 7200 | > 10 | 8400 |  |  | 
